Source: ChEMBL document CHEMBL2417469, “Synthesis of novel analogs of 2-pyrazoline obtained from [(7-chloroquinolin-4-yl)amino]chalcones and hydrazine as potential antitumor and antimalarial agents” (Eur J Med Chem, 2013)

Experiments:
Assay type in all cases: functional
BT-549 = test: Cytotoxicity against human BT549 cells after 48 hrs by SRB assay; settings: BT-549, 48 h
How it was run: (§1)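 NCI 60-cell-line screen. Cells preincubated 24 h at 37 °C, 5% CO2; time-zero plates TCA-fixed. Compounds dissolved in DMSO and tested at five concentrations (100, 10, 1.0, 0.1, 0.01 µM) for 48 h continuous exposure. Adherent cells fixed with cold TCA (10% final), then SRB stained; absorbance at 515 nm. GI50, TGI and LC50 calculated from growth relative to time-zero and untreated controls.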

Plasmodium falciparum = test: Antimalarial activity against Plasmodium falciparum NF54 infected in human serum at 20 ug/ml after 48 hrs by fluorometric method
How it was run: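 Asynchronous P. falciparum NF54 at 1.5–2% parasitemia, 5% hematocrit in RPMI with 10% human serum, exposed 48 h at 37 °C under 90% N2/5% CO2/5% O2 at the stated concentration; parasite DNA stained with ethidium bromide after proteinase K lysis; viability % = (Flu treated − medium)/(Flu untreated − medium) ×100; triplicate.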

CAKI-1 = test: Cytotoxicity against human Caki1 cells after 48 hrs by SRB assay; settings: CAKI-1, 48 h; how it was run: as §1
Malme-3M = test: Cytotoxicity against human MALME-3M cells after 48 hrs by SRB assay; how it was run: as §1
SF-268 = test: Cytotoxicity against human SF268 cells after 48 hrs by SRB assay; settings: SF-268, 48 h; how it was run: as §1
KM12 = test: Cytotoxicity against human KM12 cells after 48 hrs by SRB assay; settings: KM12, 48 h; how it was run: as §1
A549 = test: Cytotoxicity against human A549/ATCC cells after 48 hrs by SRB assay; settings: A549, 48 h; how it was run: as §1
RPMI-8226 = test: Cytotoxicity against human RPMI8226 cells after 48 hrs by SRB assay; settings: RPMI-8226, 48 h; how it was run: as §1
MDA-MB-435 = test: Cytotoxicity against human MDA-MB-435 cells after 48 hrs by SRB assay; settings: MDA-MB-435, 48 h; how it was run: as §1
UACC-62 = test: Cytotoxicity against human UACC62 cells after 48 hrs by SRB assay; settings: UACC-62, 48 h
How it was run: (§2)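 NCI 60-cell screen. Cells grew 24 h (37 °C, 5% CO2) before compound was added. Compounds were in DMSO and diluted in medium with gentamicin, then tested at five levels (100, 10, 1.0, 0.1, 0.01 µM) with 48 h continuous exposure. Adherent cells were fixed with TCA (10% final) and stained with 0.4% SRB, absorbance read at 515 nm. A time-zero plate was included. LC50 is the concentration giving 50% loss of protein relative to time zero.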

SR = test: Cytotoxicity against human SR cells after 48 hrs by SRB assay; how it was run: as §2
U-251 = test: Cytotoxicity against human U251 cells after 48 hrs by SRB assay; settings: U-251, 48 h; how it was run: as §2
NCI-H460 = test: Cytotoxicity against human NCI-H460 cells after 48 hrs by SRB assay; settings: NCI-H460, 48 h; how it was run: as §1
HCT-15 = test: Cytotoxicity against human HCT15 cells after 48 hrs by SRB assay; settings: HCT-15, 48 h; how it was run: as §1
MDA-MB-468 = test: Cytotoxicity against human MDA-MB-468 cells after 48 hrs by SRB assay; settings: MDA-MB-468, 48 h; how it was run: as §1
M14 = test: Cytotoxicity against human M14 cells after 48 hrs by SRB assay; settings: M14, 48 h; how it was run: as §1
SN12C = test: Cytotoxicity against human SN12C cells after 48 hrs by SRB assay; how it was run: as §1
T47D = test: Cytotoxicity against human T47D cells after 48 hrs by SRB assay; how it was run: as §2
NCI-H522 = test: Cytotoxicity against human NCI-H522 cells after 48 hrs by SRB assay; settings: NCI-H522, 48 h; how it was run: as §1
NCI/ADR-RES = test: Cytotoxicity against human NCI/ADR-RES cells after 48 hrs by SRB assay; how it was run: as §1
LOX IMVI = test: Cytotoxicity against human LOXIMVI cells after 48 hrs by SRB assay; how it was run: as §1
COLO 205 = test: Cytotoxicity against human COLO205 cells after 48 hrs by SRB assay; settings: COLO 205, 48 h; how it was run: as §1
OVCAR-8 = test: Cytotoxicity against human OVCAR8 cells after 48 hrs by SRB assay; settings: OVCAR-8, 48 h; how it was run: as §1
SF-295 = test: Cytotoxicity against human SF295 cells after 48 hrs by SRB assay; settings: SF-295, 48 h; how it was run: as §1
HCT-116 = test: Cytotoxicity against human HCT116 cells after 48 hrs by SRB assay; settings: HCT-116, 48 h; how it was run: as §1
SK-MEL-5 = test: Cytotoxicity against human SK-MEL-5 cells after 48 hrs by SRB assay; settings: SK-MEL-5, 48 h; how it was run: as §1
HCC 2998 = test: Cytotoxicity against human HCC2998 cells after 48 hrs by SRB assay; settings: HCC 2998, 48 h; how it was run: as §1
RXF 393 = test: Cytotoxicity against human RXF393 cells after 48 hrs by SRB assay; settings: RXF 393, 48 h; how it was run: as §1
IGROV-1 = test: Cytotoxicity against human IGROV1 cells after 48 hrs by SRB assay; settings: IGROV-1, 48 h; how it was run: as §1
HT-29 = test: Cytotoxicity against human HT-29 cells after 48 hrs by SRB assay; settings: HT-29, 48 h; how it was run: as §1
SK-OV-3 = test: Cytotoxicity against human SKOV3 cells after 48 hrs by SRB assay; settings: SK-OV-3, 48 h; how it was run: as §1
SF-539 = test: Cytotoxicity against human SF539 cells after 48 hrs by SRB assay; settings: SF-539, 48 h; how it was run: as §1
SK-MEL-2 = test: Cytotoxicity against human SK-MEL-2 cells after 48 hrs by SRB assay; settings: SK-MEL-2, 48 h; how it was run: as §1
NCI-H226 = test: Cytotoxicity against human NCI-H226 cells after 48 hrs by SRB assay; settings: NCI-H226, 48 h; how it was run: as §1
[1] = read-out: LC50 (the source's name)

O=CN1N=C(c2cccc(Nc3ccnc4cc(Cl)ccc34)c2)CC1c1ccccc1 (configuration not stated)
GI50 (BT-549): 210 nM | LC50 (50% net cell kill vs time zero) (BT-549): 30900 nM | inhibition at 20 µg/mL (Plasmodium falciparum): 0% | GI50 (CAKI-1): 330 nM | LC50 (CAKI-1): 35300 nM | GI50 (Malme-3M): 370 nM | LC50 (Malme-3M): > 100000 nM | GI50 (SF-268): 1040 nM | LC50 (SF-268): > 100000 nM | GI50 (KM12): 290 nM | LC50 (concentration killing 50% of cells) (KM12): > 100000 nM | GI50 (A549): 540 nM | CC50 (A549; [1]): > 100000 nM | GI50 (RPMI-8226): 490 nM | LC50 (concentration killing 50% of cells) (RPMI-8226): > 100000 nM | GI50 (MDA-MB-435): 130 nM | LC50 (MDA-MB-435): > 100000 nM | GI50 (UACC-62): 530 nM | CC50 (UACC-62; [1]): > 100000 nM | GI50 (SR): 200 nM | LC50 (SR): > 100000 nM | GI50 (U-251): 370 nM | CC50 (U-251; [1]): 5070 nM | GI50 (NCI-H460): 410 nM | LC50 (NCI-H460): > 100000 nM | GI50 (HCT-15): 520 nM | LC50 (concentration killing 50% of cells relative to time zero) (HCT-15): > 100000 nM | GI50 (MDA-MB-468): 220 nM | LC50 (MDA-MB-468): > 100000 nM | GI50 (M14): 330 nM | CC50 (M14; [1]): > 100000 nM | GI50 (SN12C): 630 nM | LC50 (50% net cell kill relative to time zero) (SN12C): > 100000 nM | GI50 (T47D): 340 nM | LC50 (concentration giving 50% cell kill relative to time zero) (T47D): > 100000 nM | GI50 (NCI-H522): 210 nM | CC50 (NCI-H522; [1]): > 100000 nM | GI50 (NCI/ADR-RES): 290 nM | CC50 (NCI/ADR-RES; [1]): > 100000 nM | GI50 (LOX IMVI): 450 nM | LC50 (LOX IMVI): 4230 nM | GI50 (COLO 205): 360 nM | LC50 (COLO 205): 7920 nM | GI50 (OVCAR-8): 510 nM | LC50 (50% net cell kill) (OVCAR-8): 56000 nM | GI50 (SF-295): 370 nM | LC50 (SF-295): 41200 nM | GI50 (HCT-116): 390 nM | LC50 (HCT-116): 4750 nM | GI50 (SK-MEL-5): 290 nM | LC50 (concentration killing 50% of cells present at time zero) (SK-MEL-5): 64200 nM | GI50 (HCC 2998): 1220 nM | LC50 (HCC 2998): > 100000 nM | GI50 (RXF 393): 390 nM | LC50 (concentration killing 50% of cells) (RXF 393): > 100000 nM | GI50 (IGROV-1): 820 nM | LC50 (concentration killing 50% of cells relative to time zero) (IGROV-1): > 100000 nM | GI50 (HT-29): 320 nM | LC50 (HT-29): 4320 nM | GI50 (SK-OV-3): 330 nM | LC50 (concentration killing 50% of cells) (SK-OV-3): > 100000 nM | GI50 (SF-539): 310 nM | CC50 (SF-539; [1]): 35700 nM | GI50 (SK-MEL-2): 260 nM | LC50 (SK-MEL-2): > 100000 nM | GI50 (NCI-H226): 6910 nM | LC50 (50% lethal concentration) (NCI-H226): > 100000 nM
